From article PMC6061379 (Clinical Drug Investigation, 2018)
Values joined by “and” are separate entries in the source; they are usually repeats but may differ in a detail not shown here. Equal entries are not always repeated. Where two headings read alike, the source gives them in different places.

What was measured:
URAT1 = conditions: read-out: half-maximal inhibitory constant in inhibiting URAT1; cited from earlier work
serum urate (sUA) = assay: Serum urate; type: in vivo, human; conditions: verinurad 15 mg; all groups
Outline: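 Single 15 mg dose. Serial serum sampled on Day −1 (baseline) and Day 1 at preset times up to 72 h post-dose. Urate measured enzymatically. Percent change from baseline time-matched to Day −1, with maximal and mean changes derived per renal-function group.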

[1] = Urinary pharmacokinetics after single oral verinurad 15 mg; type: in vivo, human; conditions: for fe0–72 fraction of drug excreted in urine unchanged from time zero to 72 h, GM (95% CI): verinurad 15 mg single oral dose; for CLR0–72, GLSMR (90% CI) versus normal renal function group / Decrease in renal clearance (CLR0-72) versus normal renal function: verinurad 15 mg
Outline: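 Single 15 mg dose given to males grouped by Cockcroft-Gault creatinine clearance. Total-catch urine collected at 6–12 h intervals to 72 h post-dose. Parent and metabolites quantified by validated LC-MS/MS, with the acyl-glucuronide hydrolysed by 2 M KOH and measured as total aglycone. Renal clearance and fraction excreted unchanged over 0–72 h. Ln-transformed parameters compared with the normal group by fixed-effects model; geometric mean ratios with 90% CI.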

[2] = humans, cited from earlier work
Plasma protein binding = type: in vitro ADME; conditions: human
Safety assessments = type: in vivo, human; conditions: for Number of adverse events / Subjects with adverse events, n (%): treatment-emergent; for Number of adverse events / Subjects with adverse events, n (%) / Number of adverse events of mild severity / Number of adverse events of moderate severity / Severe/life-threatening adverse events / Subjects with adverse events of mild severity, n (%) / Subjects with adverse events of moderate severity, n (%): verinurad 15 mg
Outline: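 Males with normal or impaired renal function were housed in the study centre from Day −2 until final procedures after a single 15 mg dose. Assessments covered adverse events (MedDRA v17.0), clinical laboratory tests, vital signs, ECGs and physical examinations. Clinically relevant laboratory abnormalities were graded for severity by the investigator using Rheumatology Common Toxicity Criteria v2.0.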

[3] = type: in vivo, human; conditions: for AUC0–∞, GLSMR (90% CI) versus normal renal function group / Cmax, GLSMR (90% CI) versus normal renal function group: plasma; for AUC0–∞, GLSMR (90% CI) versus normal renal function group / Cmax, GLSMR (90% CI) versus normal renal function group / CL/F, GLSMR (90% CI) versus normal renal function group / Increase in AUC0–∞ compared to subjects with normal renal function / Increase in Cmax compared to subjects with normal renal function: verinurad 15 mg; for CL/F total body clearance, GM (95% CI): verinurad 15 mg single oral dose, fasted
Outline: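 Males aged 18–85 y with sUA 4.5–10 mg/dl, grouped by Cockcroft-Gault eCrCl (normal ≥90, mild 60–<90, moderate 30–<60, severe 15–<30 ml/min). Normal group matched for age and BMI. Single 15 mg dose. Serial blood sampled up to 72 h post-dose; plasma acidified. Parent and metabolites measured by validated LC-MS/MS. Non-compartmental parameters, ln-transformed, fixed-effects model, geometric mean ratios with 90% CI versus normal.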

urinary uric acid = assay: Urinary uric acid pharmacodynamics after verinurad 15 mg; type: in vivo, human; conditions: for AeUR,0–24 h amount of urinary uric acid recovered in urine, mean (SD) / FEUA,0–24 h fractional excretion of uric acid, mean (SD) / ReUR,0–24 h rate of urinary uric acid excretion, mean (SD): following verinurad 15 mg
Outline: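 Total-catch urine collected at 6–12 h intervals to 72 h after a single 15 mg dose, with a Day −1 baseline. Urate and creatinine in serum and urine measured by enzymatic method.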

sUA = conditions: doses as low as; cited from earlier work
[4] = moderate renal impairment (N = 7)
[5] = severe renal impairment (N = 7)
[6] = moderate renal impairment (N = 8)
[7] = verinurad 15 mg single dose, all groups

fe0–72 fraction of drug excreted in urine unchanged from time zero to 72 h, GM (95% CI) [1, 4]: 1.05 (0.561–1.96) %
fe0–72 fraction of drug excreted in urine unchanged from time zero to 72 h, GM (95% CI) ([1]; normal renal function (N = 8)): 0.814 (0.508–1.31) %
fe0–72 fraction of drug excreted in urine unchanged from time zero to 72 h, GM (95% CI) [1, 5]: 0.362 (0.202–0.647) %
CLR0–72, GLSMR (90% CI) versus normal renal function group ([1]; mild renal impairment): 95.4% (60.6–150)
Decrease in renal clearance (CLR0-72) versus normal renal function ([1]; mild renal impairment): 5% and 4.6%
CLR0–72, GLSMR (90% CI) versus normal renal function group ([1]; moderate renal impairment): 58.3% (30.2–113)
Decrease in renal clearance (CLR0-72) versus normal renal function ([1]; moderate renal impairment): 42%
CLR0–72, GLSMR (90% CI) versus normal renal function group ([1]; severe renal impairment): 21.2% (13.6–32.8)
Decrease in renal clearance (CLR0-72) versus normal renal function ([1]; severe renal impairment): 79%
fraction unbound (Plasma protein binding): 0.013 to 0.024
AUC0–∞, GLSMR (90% CI) versus normal renal function group ([3]; mild renal impairment): 124% (88.8–173)
Cmax, GLSMR (90% CI) versus normal renal function group ([3]; mild renal impairment): 153% (115–203)
AUC0–∞, GLSMR (90% CI) versus normal renal function group ([3]; moderate renal impairment): 248% (168–366)
Cmax, GLSMR (90% CI) versus normal renal function group ([3]; moderate renal impairment): 173% (131–230)
AUC0–∞, GLSMR (90% CI) versus normal renal function group ([3]; severe renal impairment): 230% (146–363)
Cmax, GLSMR (90% CI) versus normal renal function group ([3]; severe renal impairment): 228% (155–336)
CL/F total body clearance, GM (95% CI) ([3]; mild renal impairment (N = 8)): 74.8 (53.7–104) L/h
CL/F total body clearance, GM (95% CI) [3, 4]: 37.3 (23.7–58.9) L/h
CL/F total body clearance, GM (95% CI) ([3]; normal renal function (N = 8)): 92.6 (68.7–125) L/h
CL/F total body clearance, GM (95% CI) [3, 5]: 40.3 (22.6–71.7) L/h
CL/F, GLSMR (90% CI) versus normal renal function group ([3]; mild renal impairment): 80.8% (57.9–113)
Increase in AUC0–∞ compared to subjects with normal renal function ([3]; mild renal impairment): 24%
Increase in Cmax compared to subjects with normal renal function ([3]; mild renal impairment): 53%
CL/F, GLSMR (90% CI) versus normal renal function group ([3]; moderate renal impairment): 40.3% (27.3–59.5)
Increase in AUC0–∞ compared to subjects with normal renal function ([3]; moderate renal impairment): 148%
Increase in Cmax compared to subjects with normal renal function ([3]; moderate renal impairment): 73%
CL/F, GLSMR (90% CI) versus normal renal function group ([3]; severe renal impairment): 43.5% (27.5–68.7)
Increase in AUC0–∞ compared to subjects with normal renal function ([3]; severe renal impairment): 130%
Increase in Cmax compared to subjects with normal renal function ([3]; severe renal impairment): 128%
Structure (SMILES): CC(C)(Sc1ccncc1-c1ccc(C#N)c2ccccc12)C(=O)O [Verinurad]
IC50 (URAT1): 0.036 µM
Time post-dose at which maximal percent change in sUA occurred (serum urate (sUA)): approximately 12 h
Parent drug excreted unchanged in urine ([2]; ref 21): about 2%
Parent drug excreted unchanged in urine ([2]; ref 26): about 2%
Subjects with TEAE possibly related to verinurad (Safety assessments; control group, oropharyngeal pain and rhinorrhea): One subject
Number of adverse events (Safety assessments; mild renal impairment (N = 8)): 3
Subjects with adverse events, n (%) (Safety assessments; mild renal impairment (N = 8)): 3 (37.5%)
Number of adverse events (Safety assessments; [6]): 2
Subjects with adverse events, n (%) (Safety assessments; [6]): 1 (12.5%)
Number of adverse events (Safety assessments; normal renal function (N = 8)): 5
Subjects with adverse events, n (%) (Safety assessments; normal renal function (N = 8)): 1 (12.5%)
Number of adverse events (Safety assessments; [5]): 2
Subjects with adverse events, n (%) (Safety assessments; [5]): 2 (28.6%)
Adverse event-related withdrawals (Safety assessments; [7]): no AE-related withdrawals
Changes in laboratory values or vital signs (Safety assessments; [7]): No clinically meaningful changes
Serious adverse events (Safety assessments; [7]): no serious AEs
Tolerability (Safety assessments; [7]): well tolerated
Number of adverse events of mild severity (Safety assessments; mild renal impairment (N = 8)): 2
Number of adverse events of moderate severity (Safety assessments; mild renal impairment (N = 8)): 1
Severe/life-threatening adverse events (Safety assessments; mild renal impairment (N = 8)): 0
Subjects with adverse events of mild severity, n (%) (Safety assessments; mild renal impairment (N = 8)): 2 (25.0%)
Subjects with adverse events of moderate severity, n (%) (Safety assessments; mild renal impairment (N = 8)): 1 (12.5%)
Number of adverse events of mild severity (Safety assessments; [6]): 1
Number of adverse events of moderate severity (Safety assessments; [6]): 1
Severe/life-threatening adverse events (Safety assessments; [6]): 0
Subjects with adverse events of mild severity, n (%) (Safety assessments; [6]): 1 (12.5%)
Subjects with adverse events of moderate severity, n (%) (Safety assessments; [6]): 1 (12.5%)
Number of adverse events of mild severity (Safety assessments; normal renal function (N = 8)): 4
Number of adverse events of moderate severity (Safety assessments; normal renal function (N = 8)): 1
Severe/life-threatening adverse events (Safety assessments; normal renal function (N = 8)): 0
Subjects with adverse events of mild severity, n (%) (Safety assessments; normal renal function (N = 8)): 1 (12.5%)
Subjects with adverse events of moderate severity, n (%) (Safety assessments; normal renal function (N = 8)): 1 (12.5%)
Number of adverse events of mild severity (Safety assessments; [5]): 1
Number of adverse events of moderate severity (Safety assessments; [5]): 1
Severe/life-threatening adverse events (Safety assessments; [5]): 0
Subjects with adverse events of mild severity, n (%) (Safety assessments; [5]): 1 (14.3%)
Subjects with adverse events of moderate severity, n (%) (Safety assessments; [5]): 1 (14.3%)
AeUR,0–24 h amount of urinary uric acid recovered in urine, mean (SD) (urinary uric acid; mild renal impairment (N = 8)): 880 (225) mg
FEUA,0–24 h fractional excretion of uric acid, mean (SD) (urinary uric acid; mild renal impairment (N = 8)): 16.2 (5.68) %
ReUR,0–24 h rate of urinary uric acid excretion, mean (SD) (urinary uric acid; mild renal impairment (N = 8)): 36.6 (9.39) mg/h
AeUR,0–24 h amount of urinary uric acid recovered in urine, mean (SD) (urinary uric acid; [4]): 707 (334) mg
FEUA,0–24 h fractional excretion of uric acid, mean (SD) (urinary uric acid; [4]): 13.0 (7.48) %
ReUR,0–24 h rate of urinary uric acid excretion, mean (SD) (urinary uric acid; [4]): 29.3 (13.8) mg/h
AeUR,0–24 h amount of urinary uric acid recovered in urine, mean (SD) (urinary uric acid; normal renal function (N = 8)): 969 (299) mg
FEUA,0–24 h fractional excretion of uric acid, mean (SD) (urinary uric acid; normal renal function (N = 8)): 13.8 (6.24) %
ReUR,0–24 h rate of urinary uric acid excretion, mean (SD) (urinary uric acid; normal renal function (N = 8)): 40.1 (12.1) mg/h
AeUR,0–24 h amount of urinary uric acid recovered in urine, mean (SD) (urinary uric acid; [5]): 393 (144) mg
FEUA,0–24 h fractional excretion of uric acid, mean (SD) (urinary uric acid; [5]): 12.7 (6.43) %
ReUR,0–24 h rate of urinary uric acid excretion, mean (SD) (urinary uric acid; [5]): 16.3 (6.02) mg/h
Time post-dose by which ReUR returned to baseline (urinary uric acid; verinurad 15 mg): ≤ 12 h
Lowest dose providing sUA lowering in humans (sUA): 2.5 mg
